Test system: Fibroblast
Experiment: Multiplex assay against human fibroblast
Assay type: toxicity, cell-based
Method in brief: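 Cells stained live at seeding with Hoechst33342, BioTracker Green Microtubule Cytoskeleton Dye, MitoTracker Red and Annexin V Alexa Fluor 680 were imaged on a CQ1 microscope at 37°C and 5% CO2 after compound addition. Their classification by CellPathfinder machine-learning gating ran from Hoechst high-intensity objects versus normal cells, to healthy, pyknosed or fragmented nuclei among normal cells, to mitotic or apoptotic among pyknosed cells. Tubulin, mitochondrial-mass and membrane-permeability phenotypes are per cents of healthy-nucleus cells.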

[1] = 12 h, 1 µM, compound concentration 1 uM, replicate 1
[2] = 12 h, 1 µM, compound concentration 1 uM, replicate 2
[3] = 12 h, 10 µM, compound concentration 10 uM, replicate 1
[4] = 12 h, 10 µM, compound concentration 10 uM, replicate 2
[5] = 24 h, 1 µM, compound concentration 1 uM, replicate 1
[6] = 24 h, 1 µM, compound concentration 1 uM, replicate 2
[7] = 24 h, 10 µM, compound concentration 10 uM, replicate 1
[8] = 24 h, 10 µM, compound concentration 10 uM, replicate 2
[9] = 48 h, 1 µM, compound concentration 1 uM, replicate 1
[10] = 48 h, 1 µM, compound concentration 1 uM, replicate 2
[11] = 48 h, 10 µM, compound concentration 10 uM, replicate 1
[12] = 48 h, 10 µM, compound concentration 10 uM, replicate 2

Structure (SMILES): COC(c1ccccc1)(c1ccccc1)[C@H](Oc1nc(C)cc(C)n1)C(=O)O [AMBRISENTAN]
- Population Apoptotic (%) [1]: 68%
- Population Fragmented Nuclei (%) [1]: 13%
- Population Healthy Nuclei (%) [1]: 66%
- Population Hoechst High Intensity Objects (%) [1]: 1%
- Population Membrane Permeable-Phenotype (%) [1]: 0%
- Population Mitochondria Different-Phenotype (%) [1]: 4%
- Population Mitotic Cells (%) [1]: 31%
- Population Normal (%) [1]: 98%
- Population Pyknosed Nuclei (%) [1]: 19%
- Population Tubulin-Different-Phenotype (%) [1]: 29%
- Total Cell Count [1]: 97
- Population Apoptotic (%) [2]: 30%
- Population Fragmented Nuclei (%) [2]: 18%
- Population Healthy Nuclei (%) [2]: 56%
- Population Hoechst High Intensity Objects (%) [2]: 4%
- Population Membrane Permeable-Phenotype (%) [2]: 1%
- Population Mitochondria Different-Phenotype (%) [2]: 6%
- Population Mitotic Cells (%) [2]: 69%
- Population Normal (%) [2]: 95%
- Population Pyknosed Nuclei (%) [2]: 25%
- Population Tubulin-Different-Phenotype (%) [2]: 37%
- Total Cell Count [2]: 163
- Population Apoptotic (%) [3]: 56%
- Population Fragmented Nuclei (%) [3]: 8%
- Population Healthy Nuclei (%) [3]: 70%
- Population Hoechst High Intensity Objects (%) [3]: 5%
- Population Membrane Permeable-Phenotype (%) [3]: 0%
- Population Mitochondria Different-Phenotype (%) [3]: 11%
- Population Mitotic Cells (%) [3]: 43%
- Population Normal (%) [3]: 94%
- Population Pyknosed Nuclei (%) [3]: 21%
- Population Tubulin-Different-Phenotype (%) [3]: 25%
- Total Cell Count [3]: 145
- Population Apoptotic (%) [4]: 33%
- Population Fragmented Nuclei (%) [4]: 39%
- Population Healthy Nuclei (%) [4]: 25%
- Population Hoechst High Intensity Objects (%) [4]: 4%
- Population Membrane Permeable-Phenotype (%) [4]: 5%
- Population Mitochondria Different-Phenotype (%) [4]: 0%
- Population Mitotic Cells (%) [4]: 66%
- Population Normal (%) [4]: 95%
- Population Pyknosed Nuclei (%) [4]: 34%
- Population Tubulin-Different-Phenotype (%) [4]: 35%
- Total Cell Count [4]: 82
- Population Apoptotic (%) [5]: 62%
- Population Fragmented Nuclei (%) [5]: 15%
- Population Healthy Nuclei (%) [5]: 67%
- Population Hoechst High Intensity Objects (%) [5]: 2%
- Population Membrane Permeable-Phenotype (%) [5]: 0%
- Population Mitochondria Different-Phenotype (%) [5]: 4%
- Population Mitotic Cells (%) [5]: 37%
- Population Normal (%) [5]: 97%
- Population Pyknosed Nuclei (%) [5]: 17%
- Population Tubulin-Different-Phenotype (%) [5]: 38%
- Total Cell Count [5]: 95
- Population Apoptotic (%) [6]: 34%
- Population Fragmented Nuclei (%) [6]: 14%
- Population Healthy Nuclei (%) [6]: 62%
- Population Hoechst High Intensity Objects (%) [6]: 5%
- Population Membrane Permeable-Phenotype (%) [6]: 3%
- Population Mitochondria Different-Phenotype (%) [6]: 3%
- Population Mitotic Cells (%) [6]: 65%
- Population Normal (%) [6]: 94%
- Population Pyknosed Nuclei (%) [6]: 23%
- Total Cell Count [6]: 158
- Population Apoptotic (%) [7]: 69%
- Population Fragmented Nuclei (%) [7]: 12%
- Population Healthy Nuclei (%) [7]: 68%
- Population Hoechst High Intensity Objects (%) [7]: 7%
- Population Membrane Permeable-Phenotype (%) [7]: 0%
- Population Mitochondria Different-Phenotype (%) [7]: 11%
- Population Mitotic Cells (%) [7]: 30%
- Population Normal (%) [7]: 92%
- Population Pyknosed Nuclei (%) [7]: 18%
- Population Tubulin-Different-Phenotype (%) [7]: 29%
- Total Cell Count [7]: 149
- Population Apoptotic (%) [8]: 27%
- Population Fragmented Nuclei (%) [8]: 46%
- Population Healthy Nuclei (%) [8]: 27%
- Population Hoechst High Intensity Objects (%) [8]: 5%
- Population Membrane Permeable-Phenotype (%) [8]: 5%
- Population Mitochondria Different-Phenotype (%) [8]: 10%
- Population Mitotic Cells (%) [8]: 72%
- Population Normal (%) [8]: 94%
- Population Pyknosed Nuclei (%) [8]: 26%
- Population Tubulin-Different-Phenotype (%) [8]: 36%
- Total Cell Count [8]: 73
- Population Apoptotic (%) [9]: 60%
- Population Fragmented Nuclei (%) [9]: 19%
- Population Healthy Nuclei (%) [9]: 64%
- Population Hoechst High Intensity Objects (%) [9]: 4%
- Population Membrane Permeable-Phenotype (%) [9]: 1%
- Population Mitochondria Different-Phenotype (%) [9]: 5%
- Population Mitotic Cells (%) [9]: 40%
- Population Normal (%) [9]: 95%
- Population Pyknosed Nuclei (%) [9]: 16%
- Population Tubulin-Different-Phenotype (%) [9]: 28%
- Total Cell Count [9]: 93
- Population Apoptotic (%) [10]: 61%
- Population Fragmented Nuclei (%) [10]: 24%
- Population Healthy Nuclei (%) [10]: 54%
- Population Hoechst High Intensity Objects (%) [10]: 0%
- Population Membrane Permeable-Phenotype (%) [10]: 4%
- Population Mitochondria Different-Phenotype (%) [10]: 10%
- Population Mitotic Cells (%) [10]: 38%
- Population Normal (%) [10]: 99%
- Population Pyknosed Nuclei (%) [10]: 20%
- Population Tubulin-Different-Phenotype (%) [10]: 42%
- Total Cell Count [10]: 154
- Population Apoptotic (%) [11]: 61%
- Population Fragmented Nuclei (%) [11]: 14%
- Population Healthy Nuclei (%) [11]: 71%
- Population Hoechst High Intensity Objects (%) [11]: 7%
- Population Membrane Permeable-Phenotype (%) [11]: 1%
- Population Mitochondria Different-Phenotype (%) [11]: 10%
- Population Mitotic Cells (%) [11]: 38%
- Population Normal (%) [11]: 92%
- Population Pyknosed Nuclei (%) [11]: 13%
- Population Tubulin-Different-Phenotype (%) [11]: 34%
- Total Cell Count [11]: 145
- Population Apoptotic (%) [12]: 71%
- Population Fragmented Nuclei (%) [12]: 50%
- Population Healthy Nuclei (%) [12]: 31%
- Population Hoechst High Intensity Objects (%) [12]: 3%
- Population Membrane Permeable-Phenotype (%) [12]: 0%
- Population Mitochondria Different-Phenotype (%) [12]: 0%
- Population Mitotic Cells (%) [12]: 28%
- Population Normal (%) [12]: 96%
- Population Pyknosed Nuclei (%) [12]: 18%
- Population Tubulin-Different-Phenotype (%) [12]: 62%
- Total Cell Count [12]: 79

Structure (SMILES): CC(F)(F)CN1CCOc2c(nn(-c3ccccc3Cl)c2-c2ccc(Cl)cc2)C1=O
- Population Apoptotic (%) [1]: 42%
- Population Healthy Nuclei (%) [1]: 66%
- Population Hoechst High Intensity Objects (%) [1]: 0%
- Population Mitochondria Different-Phenotype (%) [1]: 4%
- Population Mitotic Cells (%) [1]: 57%
- Population Normal (%) [1]: 99%
- Population Pyknosed Nuclei (%) [1]: 15%
- Total Cell Count [1]: 125
- Population Apoptotic (%) [2]: 31%
- Population Healthy Nuclei (%) [2]: 48%
- Population Mitochondria Different-Phenotype (%) [2]: 10%
- Population Mitotic Cells (%) [2]: 68%
- Population Normal (%) [2]: 93%
- Population Pyknosed Nuclei (%) [2]: 25%
- Population Tubulin-Different-Phenotype (%) [2]: 61%
- Total Cell Count [2]: 122
- Population Apoptotic (%) [3]: 47%
- Population Healthy Nuclei (%) [3]: 66%
- Population Hoechst High Intensity Objects (%) [3]: 1%
- Population Mitochondria Different-Phenotype (%) [3]: 19%
- Population Mitotic Cells (%) [3]: 52%
- Population Normal (%) [3]: 98%
- Population Pyknosed Nuclei (%) [3]: 17%
- Population Tubulin-Different-Phenotype (%) [3]: 49%
- Total Cell Count [3]: 109
- Population Apoptotic (%) [4]: 30%
- Population Healthy Nuclei (%) [4]: 53%
- Population Hoechst High Intensity Objects (%) [4]: 5%
- Population Mitochondria Different-Phenotype (%) [4]: 8%
- Population Mitotic Cells (%) [4]: 70%
- Population Normal (%) [4]: 94%
- Population Pyknosed Nuclei (%) [4]: 15%
- Population Tubulin-Different-Phenotype (%) [4]: 57%
- Total Cell Count [4]: 134
- Population Apoptotic (%) [5]: 61%
- Population Healthy Nuclei (%) [5]: 65%
- Population Hoechst High Intensity Objects (%) [5]: 1%
- Population Mitochondria Different-Phenotype (%) [5]: 2%
- Population Mitotic Cells (%) [5]: 38%
- Population Normal (%) [5]: 98%
- Population Pyknosed Nuclei (%) [5]: 15%
- Total Cell Count [5]: 119
- Population Apoptotic (%) [6]: 64%
- Population Healthy Nuclei (%) [6]: 52%
- Population Hoechst High Intensity Objects (%) [6]: 4%
- Population Mitochondria Different-Phenotype (%) [6]: 10%
- Population Mitotic Cells (%) [6]: 36%
- Population Normal (%) [6]: 95%
- Population Pyknosed Nuclei (%) [6]: 20%
- Population Tubulin-Different-Phenotype (%) [6]: 75%
- Total Cell Count [6]: 129
- Population Apoptotic (%) [7]: 33%
- Population Healthy Nuclei (%) [7]: 65%
- Population Hoechst High Intensity Objects (%) [7]: 0%
- Population Mitochondria Different-Phenotype (%) [7]: 26%
- Population Mitotic Cells (%) [7]: 66%
- Population Normal (%) [7]: 99%
- Population Pyknosed Nuclei (%) [7]: 10%
- Population Tubulin-Different-Phenotype (%) [7]: 58%
- Total Cell Count [7]: 111
- Population Apoptotic (%) [8]: 35%
- Population Healthy Nuclei (%) [8]: 54%
- Population Hoechst High Intensity Objects (%) [8]: 1%
- Population Mitochondria Different-Phenotype (%) [8]: 10%
- Population Mitotic Cells (%) [8]: 64%
- Population Normal (%) [8]: 98%
- Population Pyknosed Nuclei (%) [8]: 14%
- Population Tubulin-Different-Phenotype (%) [8]: 60%
- Total Cell Count [8]: 121
- Population Apoptotic (%) [9]: 56%
- Population Healthy Nuclei (%) [9]: 63%
- Population Hoechst High Intensity Objects (%) [9]: 1%
- Population Mitochondria Different-Phenotype (%) [9]: 2%
- Population Mitotic Cells (%) [9]: 43%
- Population Normal (%) [9]: 98%
- Population Pyknosed Nuclei (%) [9]: 11%
- Population Tubulin-Different-Phenotype (%) [9]: 35%
- Total Cell Count [9]: 136
- Population Apoptotic (%) [10]: 40%
- Population Healthy Nuclei (%) [10]: 53%
- Population Hoechst High Intensity Objects (%) [10]: 4%
- Population Mitochondria Different-Phenotype (%) [10]: 21%
- Population Mitotic Cells (%) [10]: 60%
- Population Normal (%) [10]: 95%
- Population Pyknosed Nuclei (%) [10]: 7%
- Population Tubulin-Different-Phenotype (%) [10]: 72%
- Total Cell Count [10]: 135
- Population Apoptotic (%) [11]: 78%
- Population Healthy Nuclei (%) [11]: 56%
- Population Hoechst High Intensity Objects (%) [11]: 1%
- Population Mitochondria Different-Phenotype (%) [11]: 22%
- Population Mitotic Cells (%) [11]: 21%
- Population Normal (%) [11]: 98%
- Population Pyknosed Nuclei (%) [11]: 11%
- Total Cell Count [11]: 120
- Population Apoptotic (%) [12]: 54%
- Population Healthy Nuclei (%) [12]: 54%
- Population Mitochondria Different-Phenotype (%) [12]: 7%
- Population Mitotic Cells (%) [12]: 45%
- Population Pyknosed Nuclei (%) [12]: 7%
- Population Tubulin-Different-Phenotype (%) [12]: 57%
- Total Cell Count [12]: 141

Source: ChEMBL document CHEMBL5058577, “EUbOPEN Chemogenomics Library 2 (Multiplex)” (2022)
